MrgX1 allo act: allosterically activates human MrgX1 receptor signaling. MrgX1-HEK293, Fluo-4 calcium flux, FDSS; stronger effect = higher value. B-score at 10 µM. 0.63% of 310,000 active. AID 588675;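 active = plate-corrected calcium response at least 3 library SD above typical, normal starting fluorescence, not activating the receptor alone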;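 also: compound read alongside a low EC10 to EC30 dose of BAM8-22 agonist; peak minus trough fluorescence over baseline measured at the second addition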
Target sequence (Q96LB2 whole entry, looked up): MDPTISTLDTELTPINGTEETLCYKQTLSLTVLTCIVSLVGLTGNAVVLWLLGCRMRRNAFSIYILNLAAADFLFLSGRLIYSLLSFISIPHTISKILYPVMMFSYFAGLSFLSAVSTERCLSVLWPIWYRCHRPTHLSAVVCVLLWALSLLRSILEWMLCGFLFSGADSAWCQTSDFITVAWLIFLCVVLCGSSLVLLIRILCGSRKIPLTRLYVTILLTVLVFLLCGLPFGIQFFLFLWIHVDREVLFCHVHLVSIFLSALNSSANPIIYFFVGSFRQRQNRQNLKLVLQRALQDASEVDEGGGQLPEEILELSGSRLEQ
RGS4 pot: potentiators or activators of RGS4. AID 463111. B-score at 10 µM. 0.92% of 310,000 active. HEK293 M3R/inducible RGS4, carbachol calcium flux Fluo4; stronger effect = lower value;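 active = B-score of the integrated calcium signal more than 4 SD below the library mean, with starting fluorescence not abnormally high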;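 also: negative B-score means reduced calcium response which marks RGS4 activation or potentiation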
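Reagent: ECmax carbachol challenge; Test system: M3R-expressing HEK293 line, RGS4 induced by doxycycline; Schedule: overnight RGS4 induction, 30 min dye load 37 °C, 20 min compound RT; Detection: calcium dye Fluo4 fluorescence; Read-out: Agonist-evoked peak-minus-minimum fluorescence over baseline, integrated ratio, B score.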
MrgX1 agonist: human MrgX1 receptor agonism, primary screen; Q96LB2; MrgX1-HEK293 cells, Fluo-4 calcium fluorescence, agonist mode; stronger effect = higher value; B-score at 10 µM; 0.44% of 310,000 active; AID 588627;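 active = calcium response B-score plate-corrected fluorescence ratio at least 3 library SD, with starting fluorescence B-score inside 5 SD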
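System: HEK293 cells stably expressing human MrgX1 receptor; Dosing: test compound in the initial addition of three; Schedule: overnight plating, then 30 min 37 °C plus 30 min room-temperature dye loading; Detection: kinetic calcium dye fluorescence, Fluo-4 NW; Controls: per-plate positive and negative controls for Z′ factor.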
MrgX1 antagonist: human MrgX1 receptor antagonism, primary screen. Q96LB2. MRGX1-HEK293 calcium flux, Fluo-4, BAM8-22 antagonism; stronger effect = lower value. B-score at 10 µM. 1.3% of 310,000 active. AID 588676;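 active = calcium-response B-score plate-corrected more than 3 library SD below zero, starting fluorescence within 5 deviations, no agonist response on first addition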;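 also: peak minus trough fluorescence over baseline after final BAM8-22 challenge near maximal dose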
RGS4 inh: inhibitors of human RGS4; P49798; HEK293 M3R/RGS4 inducible, Fluo-4 calcium flux; stronger effect = higher value; triggered by carbachol at its EC20; B-score at 10 µM; 0.45% of 310,000 active; AID 463165;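 active = B-score, a plate-corrected calcium signal, over three deviations above library mean, with baseline fluorescence within five deviations of library mean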;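 also: RGS4 expression induced by doxycycline in cells with stable M3 receptor; B-score is computed from the integrated fluorescence ratio over baseline after carbachol; higher B-score means a larger calcium signal and so more RGS4 inhibition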
Target sequence (P49798 whole entry, looked up): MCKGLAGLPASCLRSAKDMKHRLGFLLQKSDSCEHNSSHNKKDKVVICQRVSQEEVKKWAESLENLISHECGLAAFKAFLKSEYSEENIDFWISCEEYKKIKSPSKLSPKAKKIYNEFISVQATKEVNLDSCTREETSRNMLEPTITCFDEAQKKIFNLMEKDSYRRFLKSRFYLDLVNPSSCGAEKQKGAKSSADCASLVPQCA
* hit, by the source's call; i = inactive; ! = not confirmed by another sample. Only some compounds are listed: those with a hit (about 3.5% of all), similar ones and a draw of the others.

SMILES	MrgX1 allo act	RGS4 pot	MrgX1 agonist	MrgX1 antagonist	RGS4 inh
O=C(COC(=O)Cn1cnc2ccccc2c1=O)NCCC1=CCCCC1	i	i	i	i	i
OCCC1CN(Cc2nc3ccccc3s2)CCN1C1CCCCC1 (centres undefined)	i	i	i	-5.2*	i
CC(C)[N+](C)(CCOC(=O)C1c2ccccc2Oc2ccccc21)C(C)C	i	-8.5*	i	i	i
CCCOc1ccc(C2C(C(=O)c3ccco3)=C(O)C(=O)N2CCCn2ccnc2)cc1 (centres undefined)	i	i	i	-7.5*	i
CCOC(=O)c1ccc(N2CN=C3SCC(=O)N3C2)cc1	i	i	i	i	i
COc1ccc(CC(=O)Nc2ccc(S(=O)(=O)Nc3cc(C)on3)cc2)cc1OC	i	i	i	i	i
CCn1c(=O)c2cc(C(=O)N(C)c3ccc(OC)cc3OC)sc2c2ccccc21	i	i	i	i	i
Cc1cccc(C)c1-n1cccc1/C=C1\SC(=S)N(c2cccc(C(=O)O)c2)C1=O	i	-7.6*	i	i	i
O=C(NCCN1C(=O)S/C(=C\c2ccccc2F)C1=O)C1CCN(S(=O)(=O)c2cccs2)CC1	i	i	i	-8.9*	i
COc1ccc(-c2csc(NC(=O)Cc3cc(OC)c(OC)c(OC)c3)n2)cc1OC	i	i	i	i	i
COc1ccccc1CNN	8*	i	i	i	i
CCOC(=O)[C@@H]1[C@H]2COc3ccc(Br)cc3[C@@H]2N2C(=O)N(c3ccc(Br)cc3)C(=O)[C@]12C	i	i	i	i	i
COc1ccc(-c2cc(C(=O)Nc3cc(S(=O)(=O)N4CCOCC4)ccc3N3CCOCC3)c3ccccc3n2)cc1	i	-7*	i	i	i
CCOc1cc(/C=N/NC(=O)c2ccc(CN3CCOCC3)cc2)ccc1OCc1ccccc1	i	-7.3*	i	i	i
CCCCOC(=O)c1ccc(NC(=O)Nc2ccc(OC)c(OC)c2)cc1	i	-7*	i	i	i
Cc1cccc(N(CC(=O)NC2CCCCC2)C(=O)c2csnn2)c1	i	i	i	i	i
C#CCSc1nnc(CNS(=O)(=O)c2ccc(Br)cc2)n1C	i	i	i	i	i
CCc1ccc2oc(=O)cc(CN3CCC(C)CC3)c2c1	i	i	29*	i	i
CCOC(=O)N1CCN(C(=O)c2cc3c(-c4cccc(OC)c4)nn(C)c3s2)CC1	i	-7.1*	i	i	i
Cc1ccc2c(c1)cc(CN(C(=O)N1CCOCC1)C1CCCC1)c1nnnn12	i	i	i	i	i
CCOc1ccc(C2Sc3ccccc3NC3=C2C(=O)OC3)cc1 (centres undefined)	i	i	i	i	i
C=CCOn1c(=O)c(-c2ccc(OC)c(OC)c2)[n+]([O-])c2ccccc21	i	i	i	i	i
COc1ccc(Oc2nc(Oc3ccc(OC)cc3)nc(Oc3ccc(OC)cc3)n2)cc1	i	i	i	-6.5*	i
Cc1ccc(S(=O)(=O)Nc2cccc(-c3ccc4nnc(C)n4n3)c2)s1	i	i	i	i	i
Cc1nc2scc(C)n2c(=O)c1S(=O)(=O)Nc1ccc(N2CCN(S(C)(=O)=O)CC2)cc1	i	i	i	i	i
SMILES	MrgX1 allo act	RGS4 pot	MrgX1 agonist	MrgX1 antagonist	RGS4 inh
Cc1ccc(/C([O-])=C(/C(=S)NCc2ccco2)[n+]2ccccc2)cc1	i	i	i	i	4.7*
CC(C)OC(=O)Cn1c(=O)sc2ccccc21	i	i	i	i	i
Cc1ccc(NC(=O)CO/N=C/c2ccc(N(C)C)cc2)cc1	i	i	i	-4.8*	i
COc1ccccc1N/C=C/c1onc(C)c1[N+](=O)[O-]	i	i	i	-6.5*	i
CC(C)(Oc1ccc(Cl)cc1)C(=O)NC1CCN(Cc2ccccc2)CC1	i	-7*	i	i	i
CCOC(=O)C1=C(COCCN)NC(C)=C(C(=O)OC)C1c1ccccc1Cl (centres undefined)	i	i	27*!	i	i
COc1ccc(-c2cc([C@H]3[C@@H]4C=CCC[C@@]4(C)C(=O)N3Cc3ccccc3)ccc2F)cc1	i	i	i	-5.4*	i
CCC(C)Nc1nc2c(C)cccn2c(=O)c1C=Nc1ccc(OC)cc1 (centres undefined)	i	i	i	i	i
CCOc1ccccc1NC(=O)NNC(=O)CCc1ccc(OC)cc1	i	i	i	i	i
CCOc1cc(OCC)cc(C(=O)O)c1	i	i	i	i	i
COc1cccc(-c2nc(N3CCC(C)CC3)c3ccccc3n2)c1O	i	-7.1*	i	i	i
Cc1cccc(C)c1NC(=O)CN(C)C(=O)C1CCN(c2ncnc3sc(C)c(C)c23)CC1	i	i	i	i	i
CCOC(=O)c1c(C)[nH]c(C(=O)N2CCCC(C(=O)c3ccccc3OC)C2)c1C (centres undefined)	27*	i	i	i	i
CCCN(Cc1ccc(N(CC)CC)cc1)CC1CC1	i	-7.1*	i	i	i
COc1ccc(-c2noc(N3CCC(C(=O)Nc4ccc(F)cc4F)CC3)n2)cc1	i	i	i	i	i
COc1cc(NC(=O)c2oc3ccccc3c2C)ccc1NC(=O)c1ccco1	i	i	i	i	i
CCC(C)c1ccc(-c2cc(C(=O)OCC(=O)Nc3cc(C)on3)c3ccccc3n2)cc1 (centres undefined)	i	i	i	i	i
c1cc(CNc2ccc3c(c2)OCO3)ccn1	i	i	i	i	i
Cc1nc(N2CCCC2)c2nnn(Cc3ccccc3Cl)c2n1	i	i	i	i	i
COc1cc(NC(=O)Cc2cccs2)cc(OC)c1	i	i	i	i	i
CCCc1ccc(/C=C2\C(=O)c3ccccc3C(O)=C2C(=O)OCC)cc1	i	i	i	-7*	i
CCOC(=O)c1ccc(NC(=O)CSc2nc(N)c(NC(=O)c3ccc(Br)o3)c(=O)[nH]2)cc1	i	i	i	i	i
COc1ccc(CCN2C(=O)CSC2=Nc2ccc(C(C)C)cc2)cc1OC	i	-7.2*	i	i	i
CC(=O)NC(C)Cc1cn(Cc2ccccc2)c2ccccc12 (centres undefined)	i	i	i	i	i
